Shown are actives, neighbours in structure and some others; about 2.3% of the full set was active somewhere.
XiGFP reactiv: activators of inactive X chromosome reactivation, primary screen, imaging, XiGFP fibroblasts, GFP high-content imaging, set 2; XiGFP mouse fibroblasts, % GFP-positive cells imaging, 3 d; cells co-treated with 5-aza-dC sensitizer; scaled so ellipticine positive control = 100%; activation, % at 7.58 µM; 0.055% of 360,000 active; AID 743238, 2013;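 active = mean normalized replicate activation at least 10% and every replicate at or above 10%; inconclusive = only one of the two criteria met; inactive = mean below 10% and not all replicates reach 10%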;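 also: 0% = median of on-plate neutral control wells and 100% = ellipticine 6 µM median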
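Material: SV40-immortalized XiGFP fibroblast cells, line 68-5-11 | Buffer or medium: DMEM containing 5-aza-dC | Dosing: One concentration, pinned | Times: 3 d treatment, 15 min room-temperature fixation | Controls: Ellipticine 6 µM positive control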
TROY signal inh: inhibitors of TROY-driven NF-kB signaling, primary screen, Q293 LMP1-TROYcd cells, NF-kB luciferase, uHTS; Q293 LMP1-TROYcd NF-kB luciferase reporter, 4 h; inhibition, % at 10 µM; 0.98% of 360,000 active; AID 1347056, 2019;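 active = compounds whose plate-normalised and pattern-corrected inhibition of the luciferase reporter signal at the single screening dose is 50% or more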
EWS-Fli inh: EWS/Fli-driven NR0B1 reporter inhibitors, primary screen, A673 cells, NR0B1 luciferase, luminescence, MLPCN library; 0.67% of 350,000 active; viability-normalised; inhibition, % at 12.6 µM; AID 651661, 2012;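 active = mean inhibition of at least 50% after viability correction, with every replicate also passing that limit; inconclusive = mean reaches 50% but only one of two replicates passes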;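 also: firefly luciferase signal divided by Alamar Blue viability fluorescence both relative to DMSO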
TWEAK Fn14 block: inhibitors of TWEAK-Fn14 signaling, primary screen, luciferase reporter cells, uHTS; TWEAK-stimulated Fn14 reporter cells, luciferase luminescence, 8 h; 2% of 360,000 active; inhibition, % at 10 µM; AID 1159606, 2016; in the data active = inhibition above about 50%
LGR2 inh: inhibitors of bursicon-induced LGR2 CRE-luciferase signal, primary screen, cell-based, HEK293, CRE-luciferase reporter, bursicon stimulation; bursicon-stimulated, 4 h; Drosophila bursicon receptor LGR2 (rickets); 0.35% of 380,000 active; inhibition, % at 9.99 µM;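 active = drop in luminescence signal, shown as inhibition above about 50% in the replicate tests, limit read from the data, passing the limit was not always enough; inconclusive = probably only some replicates passing the limit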;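 also: agonist challenge used bursicon conditioned medium at about half maximal strength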
FN deposit inh: inhibitors of fibronectin matrix deposition, primary screen, AH1F cells, Alexa488-fibronectin fluorescence, plate reader. AH1F fibroblasts, overnight. inhibition, % at 12.6 µM. 0.086% of 350,000 active;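 active = mean inhibition across replicates of 30% or more, regardless of how many single replicates reach that level; inconclusive = mean under 30% yet at least half of replicates reach 30%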;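 also: positive control wells lacked labelled fibronectin entirely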
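Assay system: AH1F fibroblast monolayer, labelled fibronectin deposition. Amount: 10000 cells per well. Also added: labelled fibronectin 24 nM. Compound: single-point pinned compound. Incubation: cell attachment 1 h, compound and FN exposure overnight. Detection: fluorescence after three HBSS washes, excitation 485 nm, emission 525 nm. Read-out: inhibition of fibronectin deposition signal.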
Active calls of the source: *; ? = inconclusive; . = not tested or not shown; ! = not active in a repeat.

SMILES	XiGFP reactiv	TROY signal inh	EWS-Fli inh	TWEAK Fn14 block	LGR2 inh	FN deposit inh
CCOC(=O)c1oc2ccccc2c1CN1CCN(C)CC1	.	.	.	86*	.	.
CN1CCN(c2ccc(-c3cc(NC=O)c4ncc(-c5ccc(F)c(Cl)c5)n4c3)cc2)CC1	0	51*	-44	-24	-30	9
Cc1ccccc1CN1C(=O)/C(=C\c2ccc(C(=O)NCCN3CCOCC3)cc2)Sc2ccccc21	0	46	20	30	-2	-1
CCOc1cc(/C=N/NC(=O)COc2ccc(Cl)cc2)ccc1OS(=O)(=O)c1ccccc1	.	27	.	54*	.	-1
CC1(C)Cc2c(C#N)c(SCC(=O)c3ccccc3)nc(N3CCOCC3)c2CS1	.	-5	.	6	.	48*
CN1CCN(c2nc(-c3ccccc3Cl)nc3ccccc23)CC1	0	11	-3	-15	-11	0
C[C@@H]1CN([C@@H](C)CO)C(=O)c2cc(NC(=O)Nc3cccc4ccccc34)ccc2O[C@@H](C)CCCCO[C@H]1CN(C)CC1CC1	0	.	-3	.	-1	.
COc1ccccc1NS(=O)(=O)c1cc(NC(=O)c2ccc(Cl)nc2)ccc1Cl	0	72*	.	102*	38	5
O=C(CCN1CCCCC1)NCC[C@@H]1CC[C@@H](NC(=O)C2CCC2)[C@H](CO)O1	-1	.	4	.	3	.
CO[C@@H]1CN(C)C(=O)c2ccc(NS(C)(=O)=O)cc2OC[C@H](C)N(CC2CCCCC2)C[C@H]1C	0	.	6	.	-9	10
O=C(O)c1cc2c(s1)-c1ccccc1CC2	0	8	.	9	5	-4
COc1ccccc1N(Cc1ccccc1)S(=O)(=O)c1cccc(C(=O)Nc2ccc(C)cn2)c1	0	20	21	53*	15	6
Cc1ccc(S(=O)(=O)N(C)C[C@H]2Oc3ccc(NC(=O)CCCCCC(=O)Nc4ccccc4N)cc3C(=O)N([C@H](C)CO)C[C@@H]2C)cc1	0	.	20	.	2	.
COc1ccc(CN(C)C[C@@H]2OCCCC[C@@H](C)Oc3ccc(NC(=O)Nc4ccc(C(F)(F)F)cc4)cc3C(=O)N([C@@H](C)CO)C[C@H]2C)cc1	0	.	71*	.	.	.
C[C@@H]1CN([C@H](C)CO)C(=O)Cc2cc(NC(=O)Cn3cnnn3)ccc2O[C@@H]1CN(C)C(=O)Nc1ccc(C(F)(F)F)cc1	-1	.	-3	.	-4	5
C[C@@H]1CN([C@@H](C)CO)C(=O)c2cc(C#CCN(C)C)cnc2O[C@H]1CN(C)Cc1ccc(-c2ccccc2)cc1	0	.	73*!	.	-9	.
COC(=O)C1=C(C)N(Cc2cccc(C(F)(F)F)c2)C(=NCc2ccc(C(F)(F)F)cc2)NC1c1ccccc1 (stereo unspecified)	0	.	52*	.	15	1
CCCn1nc([N+](=O)[O-])c(C(C#N)c2nc3ccccc3s2)c(Cl)c1=O (stereo unspecified)	.	46	.	77*	26	7
COC(=O)C[C@H]1C[C@H]2c3cc(NC(=O)Nc4ccccc4)ccc3O[C@H]2[C@H](CO)O1	0	.	-9	.	13	.
CCN1C/C(=C\c2cccc([N+](=O)[O-])c2)C(=O)/C(=C/c2cccc([N+](=O)[O-])c2)C1	4	2	82*	93*	24	9
CCOc1ccc(NC(=O)NCCCN2CCCC2)cc1	.	-7	.	90*	-7	.
CS(=O)(=O)Nc1ccc(-c2cnc3cccnn23)cc1	0	24	-33	65*	19	12
CCCCCCN1CCN(C2CN(Cc3cn(Cc4ccc(Cl)cc4)nn3)S(=O)(=O)C2)CC1 (stereo unspecified)	0	7	9	21	3	-2
O=C(Nc1ccccc1)c1cn2ccccc2n1	-1	45	30	89*	?	-1
Nc1nccc(-c2cc(-c3ccc(Cl)cc3Cl)no2)n1	0	26	-22	78*	60*	1
SMILES	XiGFP reactiv	TROY signal inh	EWS-Fli inh	TWEAK Fn14 block	LGR2 inh	FN deposit inh
Cc1ccc(/C=C/C(O)=C2/C(=O)N(C)C3(C)CC2c2ccccc2O3)cc1 (stereo unspecified)	.	2	.	51*	.	4
O=C(O)c1ccc(/C=N/Nc2nc3ccccc3[nH]2)cc1	0	19	-10	-7	7	-8
CS(=O)(=O)c1ccc(C(=O)OCC(=O)NC23CC4CC(CC(C4)C2)C3)cc1[N+](=O)[O-]	0	73*	.	102*	-3	-9
C[C@H](CO)N1C[C@H](C)[C@@H](CN(C)C(=O)Nc2ccc(F)cc2)Oc2ccc(NS(=O)(=O)c3cccs3)cc2CC1=O	0	.	-6	.	8	.
COc1ccc(N2CCN(C(CNC(=O)c3ccc4c(c3)OCO4)c3ccco3)CC2)cc1 (stereo unspecified)	29*	6	2	-11	-7	-4
CN(C)/C=N/C(=S)Nc1ccccc1Cl	0	-5	-13	-3	.	2
CC1Cc2cc(/C(O)=C3/C(=O)C(=O)N(Cc4ccco4)C3c3cccs3)ccc2O1 (stereo unspecified)	.	65*	.	66*	.	.
Cc1cc2[nH]c3ccccc3c2c(C)n1	0	13	4	31	-7	.
CC(=O)Nc1ccc(SCC(=O)c2cc(C)n(-c3ccccc3)c2C)cc1	0	44	.	73*	9	3
CC(C)c1nnc(NC(=O)CCS(=O)(=O)c2nc(-c3cccs3)cc(C(F)(F)F)n2)s1	.	50*	.	62*	.	-1
Nc1nc(N)nc(-c2cc(O)ccc2O)n1	0	19	-23	32	35	6
CN(C)C(=O)[C@]1(Cc2ccccc2CN=[N+]=[N-])N=C(c2ccc(OCCCO)cc2)O[C@@H]1c1ccccc1	.	.	17	.	.	.
Nc1nc(Nc2ccccc2)nc(NC2CCCCC2)c1[N+](=O)[O-]	0	74*	-4	32	0	9
CC(=O)Nc1ccc(-c2ccnc3c2CC(C(=O)NCCc2ccccc2)O3)cc1 (stereo unspecified)	0	-14	4	1	3	3
CCCC(=O)Nc1ccc2c(c1)C(=O)N(C)C[C@H](OC)[C@@H](C)CN(C(=O)c1cnccn1)[C@H](C)CO2	0	.	0	.	-6	1
O=C(Nc1ccc(Br)cc1F)c1ccc2c(c1)OCCO2	0	33	2	51*	3	0
COc1cc(Cn2c3ccc(NC(=O)NCc4ccc(F)cc4)cc3c(=O)n2C)ccc1F	0	-20	51*	10	0	6
CCN1[C@H](C(=O)N(C)C)[C@@H](CO)[C@@H]2Cn3c(ccc(-c4cccc(C(=O)N(C)C)c4)c3=O)[C@@H]21	1	.	1	.	14	.

Screening results deposited in PubChem by several laboratories.
